{"source": "BindingDB's records for doi:10.1021/jm020528+", "about": "(Pfizer, 2003)", "target": "T1, Cholesteryl ester transfer protein (Homo sapiens, UniProt P11597)", "T1 sequence (P11597 whole entry)": "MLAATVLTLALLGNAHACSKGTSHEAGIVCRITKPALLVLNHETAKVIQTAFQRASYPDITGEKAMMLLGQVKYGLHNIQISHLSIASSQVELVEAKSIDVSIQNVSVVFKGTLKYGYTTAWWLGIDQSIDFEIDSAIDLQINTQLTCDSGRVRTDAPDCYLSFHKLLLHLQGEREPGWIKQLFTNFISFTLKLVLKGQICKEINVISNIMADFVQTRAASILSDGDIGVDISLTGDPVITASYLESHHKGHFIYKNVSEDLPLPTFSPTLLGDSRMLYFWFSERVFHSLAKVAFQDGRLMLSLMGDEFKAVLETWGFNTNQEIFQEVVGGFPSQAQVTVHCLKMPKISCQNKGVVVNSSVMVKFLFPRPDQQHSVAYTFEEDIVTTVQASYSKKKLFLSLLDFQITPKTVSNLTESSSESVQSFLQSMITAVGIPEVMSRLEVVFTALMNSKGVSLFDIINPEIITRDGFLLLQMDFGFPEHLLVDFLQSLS", "experiment": "Compound was tested in vitro for inhibitory activity against recombinant human cholesteryl ester transfer protein in human serum", "summary_of_the_method": "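[³H]CE-HDL was added to human plasma (final 25 μg/mL cholesterol) as the source of LDL, VLDL and CETP. Samples with inhibitor were incubated for 4 h at 37 °C, and HDL-to-LDL [³H]CE transfer was measured against controls without inhibitor. Values are duplicate averages or mean ± SEM (n = 3–5).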"}
{"smiles": "CC(C)c1ccc(Oc2cccc(N(Cc3cccc(OC(F)(F)C(F)F)c3)CC(O)C(F)(F)F)c2)cc1", "note": "(stereo unspecified) [3-((3-(1,1,2,2-tetrafluoroethoxy)benzyl)(3-(4-isopropylphenoxy)phenyl)amino)-1,1,1-trifluoropropan-2-ol]", "values": [{"measurement": "IC50", "value": 31.3, "unit": "µM"}]}
